According to ChEMBL document CHEMBL3098013, “Novel pyrazole integrated 1,3,4-oxadiazoles: synthesis, characterization and antimicrobial evaluation” (2014):
In brackets after ≈: the same amount, converted by molar mass.

Experiments:
Assay type in all cases: functional
Fusarium verticillioides [1] = test: Antimicrobial activity against Fusarium moniliforme MTCC 156 after 48 hrs by microdilution method; settings: MTCC 156, 48 h
How it was run: (§1)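 The minimal inhibitory concentration was determined by dilution, alongside minimal bactericidal concentration for bacterial strains and minimal fungicidal concentration for fungal strains. Tests were run in six replicates, and the value is the mean of at least three determinations.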

Fusarium oxysporum [2] = test: Antimicrobial activity against Fusarium oxysporum MTCC 284 after 48 hrs by microdilution method; settings: MTCC 284, 48 h; how it was run: as §1
Aspergillus niger [3] = test: Antimicrobial activity against Aspergillus niger MTCC 281 after 48 hrs by microdilution method; settings: MTCC 281, 48 h; how it was run: as §1
Aspergillus flavus [4] = test: Antimicrobial activity against Aspergillus flavus MTCC 873 after 48 hrs by microdilution method; settings: MTCC 873, 48 h; how it was run: as §1
Klebsiella pneumoniae [5] = test: Antimicrobial activity against Klebsiella pneumoniae MTCC 3384 after 24 hrs by microdilution method; settings: MTCC 3384, 24 h; how it was run: as §1
Escherichia coli [6] = test: Antimicrobial activity against Escherichia coli MTCC 724 after 24 hrs by microdilution method; settings: MTCC 724, 24 h; how it was run: as §1
Staphylococcus aureus [7] = test: Antimicrobial activity against Staphylococcus aureus MTCC 96 after 24 hrs by microdilution method; settings: MTCC 96, 24 h; how it was run: as §1
Bacillus cereus [8] = test: Antimicrobial activity against Bacillus cereus MTCC 8372 after 24 hrs by microdilution method; settings: MTCC 8372, 24 h; how it was run: as §1
Fusarium verticillioides [9] = test: Antimicrobial activity against Fusarium moniliforme MTCC 156 at 100 ug/ml after 48 hrs by disc diffusion method; settings: MTCC 156, 48 h, read-out: DIZ
How it was run: (§2)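 Agar diffusion read-out is the diameter of the inhibition zone in mm. Each test was run in six replicates and reported as mean ± standard deviation, taken from at least three determinations.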

Fusarium verticillioides [10] = test: Antimicrobial activity against Fusarium moniliforme MTCC 156 at 50 ug/ml after 48 hrs by disc diffusion method; settings: MTCC 156, 48 h, read-out: DIZ; how it was run: as §2
Fusarium oxysporum [11] = test: Antimicrobial activity against Fusarium oxysporum MTCC 284 at 100 ug/ml after 48 hrs by disc diffusion method; settings: MTCC 284, 48 h, read-out: DIZ; how it was run: as §2
Fusarium oxysporum [12] = test: Antimicrobial activity against Fusarium oxysporum MTCC 284 at 50 ug/ml after 48 hrs by disc diffusion method; settings: MTCC 284, 48 h, read-out: DIZ; how it was run: as §2
Aspergillus niger [13] = test: Antimicrobial activity against Aspergillus niger MTCC 281 at 100 ug/ml after 48 hrs by disc diffusion method; settings: MTCC 281, 48 h, read-out: DIZ; how it was run: as §2
Aspergillus niger [14] = test: Antimicrobial activity against Aspergillus niger MTCC 281 at 50 ug/ml after 48 hrs by disc diffusion method; settings: MTCC 281, 48 h, read-out: DIZ; how it was run: as §2
Aspergillus flavus [15] = test: Antimicrobial activity against Aspergillus flavus MTCC 873 at 100 ug/ml after 48 hrs by disc diffusion method; settings: MTCC 873, 48 h, read-out: DIZ; how it was run: as §2
Aspergillus flavus [16] = test: Antimicrobial activity against Aspergillus flavus MTCC 873 at 50 ug/ml after 48 hrs by disc diffusion method; settings: MTCC 873, 48 h, read-out: DIZ; how it was run: as §2
Klebsiella pneumoniae [17] = test: Antimicrobial activity against Klebsiella pneumoniae MTCC 3384 at 100 ug/ml after 24 hrs by disc diffusion method; settings: MTCC 3384, 24 h, read-out: DIZ; how it was run: as §2
Escherichia coli [18] = test: Antimicrobial activity against Escherichia coli MTCC 724 at 100 ug/ml after 24 hrs by disc diffusion method; settings: MTCC 724, 24 h, read-out: DIZ; how it was run: as §2
Klebsiella pneumoniae [19] = test: Antimicrobial activity against Klebsiella pneumoniae MTCC 3384 at 50 ug/ml after 24 hrs by disc diffusion method; settings: MTCC 3384, 24 h, read-out: DIZ; how it was run: as §2
Escherichia coli [20] = test: Antimicrobial activity against Escherichia coli MTCC 724 at 50 ug/ml after 24 hrs by disc diffusion method; settings: MTCC 724, 24 h, read-out: DIZ; how it was run: as §2
Staphylococcus aureus [21] = test: Antimicrobial activity against Staphylococcus aureus MTCC 96 at 100 ug/ml after 24 hrs by disc diffusion method; settings: MTCC 96, 24 h, read-out: DIZ; how it was run: as §2
Staphylococcus aureus [22] = test: Antimicrobial activity against Staphylococcus aureus MTCC 96 at 50 ug/ml after 24 hrs by disc diffusion method; settings: MTCC 96, 24 h, read-out: DIZ; how it was run: as §2
Bacillus cereus [23] = test: Antimicrobial activity against Bacillus cereus MTCC 8372 at 100 ug/ml after 24 hrs by disc diffusion method; settings: MTCC 8372, 24 h, read-out: DIZ; how it was run: as §2
Bacillus cereus [24] = test: Antimicrobial activity against Bacillus cereus MTCC 8372 at 50 ug/ml after 24 hrs by disc diffusion method; settings: MTCC 8372, 24 h, read-out: DIZ; how it was run: as §2

Row | Compound | MFC (Fusarium verticillioides [1]) [µg/mL] | MIC (Fusarium verticillioides [1]) [µg/mL] | MFC (Fusarium oxysporum [2]) [µg/mL] | MIC (Fusarium oxysporum [2]) [µg/mL] | MFC (Aspergillus niger [3]) [µg/mL] | MIC (Aspergillus niger [3]) [µg/mL] | MFC (Aspergillus flavus [4]) [µg/mL] | MIC (Aspergillus flavus [4]) [µg/mL] | MBC (Klebsiella pneumoniae [5]) [µg/mL] | MIC (Klebsiella pneumoniae [5]) [µg/mL] | MBC (Escherichia coli [6]) [µg/mL] | MIC (Escherichia coli [6]) [µg/mL] | MBC (Staphylococcus aureus [7]) [µg/mL] | MIC (Staphylococcus aureus [7]) [µg/mL] | MBC (Bacillus cereus [8]) [µg/mL] | MIC (Bacillus cereus [8]) [µg/mL] | zone of inhibition at 100 µg/mL (Fusarium verticillioides [9]) [mm] | zone of inhibition at 50 µg/mL (Fusarium verticillioides [10]) [mm] | zone of inhibition at 100 µg/mL (Fusarium oxysporum [11]) [mm] | zone of inhibition at 50 µg/mL (Fusarium oxysporum [12]) [mm] | further results
1 | Cc1c(C(=O)NN)c(-c2ccccc2)nn1-c1ccccc1 | 280 (≈ 958 µM) | 50 (≈ 171 µM) | 270 (≈ 924 µM) | 45 (≈ 154 µM) | 260 (≈ 889 µM) | 45 (≈ 154 µM) | 275 (≈ 941 µM) | 40 (≈ 137 µM) | 230 (≈ 787 µM) | 35 (≈ 120 µM) | 240 (≈ 821 µM) | 35 (≈ 120 µM) | 250 (≈ 855 µM) | 40 (≈ 137 µM) | 260 (≈ 889 µM) | 40 (≈ 137 µM) | 6 | 4 | 8 | 3 | zone of inhibition at 100 µg/mL (Aspergillus niger [13]): 8 mm; zone of inhibition at 50 µg/mL (Aspergillus niger [14]): 2 mm; zone of inhibition at 100 µg/mL (Aspergillus flavus [15]): 6 mm; zone of inhibition at 50 µg/mL (Aspergillus flavus [16]): 2 mm; zone of inhibition at 100 µg/mL (Klebsiella pneumoniae [17]): 8 mm; zone of inhibition at 100 µg/mL (Escherichia coli [18]): 11 mm; zone of inhibition at 50 µg/mL (Klebsiella pneumoniae [19]): 5 mm; zone of inhibition at 50 µg/mL (Escherichia coli [20]): 9 mm; zone of inhibition at 100 µg/mL (Staphylococcus aureus [21]): 9 mm; zone of inhibition at 50 µg/mL (Staphylococcus aureus [22]): 2 mm; zone of inhibition at 100 µg/mL (Bacillus cereus [23]): 6 mm; zone of inhibition at 50 µg/mL (Bacillus cereus [24]): 4 mm
2 | Cc1c(-c2nnc(-c3ccc(Cl)cc3)o2)c(-c2ccccc2)nn1-c1ccccc1 | 300 (≈ 727 µM) | 55 (≈ 133 µM) | 275 (≈ 666 µM) | 40 (≈ 96.9 µM) | 215 (≈ 521 µM) | 25 (≈ 60.6 µM) | 230 (≈ 557 µM) | 30 (≈ 72.7 µM) | 220 (≈ 533 µM) | 30 (≈ 72.7 µM) | 235 (≈ 569 µM) | 35 (≈ 84.8 µM) | 250 (≈ 606 µM) | 45 (≈ 109 µM) | 240 (≈ 581 µM) | 40 (≈ 96.9 µM) | 8 | 6 | 8 | 4 | zone of inhibition at 100 µg/mL (Aspergillus niger [13]): 24 mm; zone of inhibition at 50 µg/mL (Aspergillus niger [14]): 9 mm; zone of inhibition at 100 µg/mL (Aspergillus flavus [15]): 16 mm; zone of inhibition at 50 µg/mL (Aspergillus flavus [16]): 14 mm; zone of inhibition at 100 µg/mL (Klebsiella pneumoniae [17]): 12 mm; zone of inhibition at 100 µg/mL (Escherichia coli [18]): 12 mm; zone of inhibition at 50 µg/mL (Klebsiella pneumoniae [19]): 6 mm; zone of inhibition at 50 µg/mL (Escherichia coli [20]): 10 mm; zone of inhibition at 100 µg/mL (Staphylococcus aureus [21]): 10 mm; zone of inhibition at 50 µg/mL (Staphylococcus aureus [22]): 5 mm; zone of inhibition at 100 µg/mL (Bacillus cereus [23]): 8 mm; zone of inhibition at 50 µg/mL (Bacillus cereus [24]): 4 mm
3 | Cc1c(C(=O)NNC(=O)c2ccccc2)c(-c2ccccc2)nn1-c1ccccc1 | 260 (≈ 656 µM) | 50 (≈ 126 µM) | 260 (≈ 656 µM) | 40 (≈ 101 µM) | 215 (≈ 542 µM) | 30 (≈ 75.7 µM) | 275 (≈ 694 µM) | 50 (≈ 126 µM) | 200 (≈ 504 µM) | 25 (≈ 63.1 µM) | 190 (≈ 479 µM) | 25 (≈ 63.1 µM) | 200 (≈ 504 µM) | 25 (≈ 63.1 µM) | 180 (≈ 454 µM) | 25 (≈ 63.1 µM) | 9 | 6 | 10 | 8 | zone of inhibition at 100 µg/mL (Aspergillus niger [13]): 14 mm; zone of inhibition at 50 µg/mL (Aspergillus niger [14]): 8 mm; zone of inhibition at 100 µg/mL (Aspergillus flavus [15]): 12 mm; zone of inhibition at 50 µg/mL (Aspergillus flavus [16]): 10 mm; zone of inhibition at 100 µg/mL (Klebsiella pneumoniae [17]): 14 mm; zone of inhibition at 100 µg/mL (Escherichia coli [18]): 18 mm; zone of inhibition at 50 µg/mL (Klebsiella pneumoniae [19]): 8 mm; zone of inhibition at 50 µg/mL (Escherichia coli [20]): 13 mm; zone of inhibition at 100 µg/mL (Staphylococcus aureus [21]): 18 mm; zone of inhibition at 50 µg/mL (Staphylococcus aureus [22]): 6 mm; zone of inhibition at 100 µg/mL (Bacillus cereus [23]): 16 mm; zone of inhibition at 50 µg/mL (Bacillus cereus [24]): 8 mm
